This note sets out measurements from ChEMBL document CHEMBL1122704, “Syntheses and anthelmintic activity of alkyl 5(6)-(substituted-carbamoyl)- and 5(6)-(disubstituted-carbamoyl)benzimidazole-2-carbamates and related compounds” (1984).

For experiment [1], the system named is Cricetinae gen. sp. Nature of the experiment: Compound was evaluated for the biological activity against Ancylostoma ceylanicum in hamsters at the 10 mg/kg. The format is functional, Cricetulus griseus. The essentials: (§1)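 Hamsters of either sex (40–60 g) infected orally with 60 third-stage larvae. Test compound given orally as a single dose on day 20 ± 1 postinfection, starting at 250 mg/kg × 1. Lower doses were used for active compounds to establish dose–response. Method of Ray et al. as modified locally.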

For experiment [2], the system named is Rattus norvegicus. Nature of the experiment: Compound was evaluated for the biological activity against Hymenolepsis nana (rats) at the 100 mg/kg. The format is functional. The procedure, abridged: (§2)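 Male rats (25–35 g) infected orally with 200 viable eggs. Infection confirmed by ovoscopic examination on days 17–20 postinoculation. Positive rats dosed orally on day 20 ± 1, initially 250 mg/kg × 1, then lower doses for dose–response. Method of Steward.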

Experiment [3] relates to Rattus norvegicus. Nature of the experiment: Compound was evaluated for the biological activity against Hymenolepsis nana (rats) at the 250 mg/kg. Format: functional. The essentials: as §2
The subject of experiment [4] is Nippostrongylus brasiliensis. Nature of the experiment: Anti-nematode activity against Nippostrongylus brasiliensis in rats at 250 mg/kg; Insignificant activity. Format: functional.
The subject of experiment [5] is Cricetinae gen. sp. Nature of the experiment: Compound was evaluated for the biological activity against Ancylostoma ceylanicum in hamsters at the 100-25 mg/kg. The format is functional, Cricetulus griseus. The procedure, abridged:
as §1

The test system of experiment [6] is Rattus norvegicus. Nature of the experiment: Compound was evaluated for the biological activity against Hymenolepsis nana (rats) at the 25 mg/kg. Format: functional. The procedure, abridged: as §2
The test system of experiment [7] is Rattus norvegicus. Nature of the experiment: Compound was evaluated for the biological activity against Hymenolepsis nana (rats) at the 50 mg/kg. The format is functional. The essentials:
as §2

The subject of the next experiment is Ancylostoma ceylanicum. Nature of the experiment: Compound was evaluated for the biological activity against Ancylostoma ceylanicum in hamsters at the 250 mg/kg. The format is functional. The procedure, abridged:
as §1

Calls of active or inactive are those of the source. The rule behind the calls is not given here.

Turning to `COC(=O)Nc1nc2cc(C(=O)NCc3ccco3)ccc2[nH]1`, the Activity in the experiment on Cricetinae gen. sp. [1] amounted to 57%; in the experiment on Rattus norvegicus [2], 100%; in the experiment on Rattus norvegicus [3] it was 100%; in the experiment on Cricetinae gen. sp. [5] it was 100%; in the experiment on Rattus norvegicus [6], 100%; with Rattus norvegicus [7], 100%. In the experiment on Ancylostoma ceylanicum, the Activity is reported as 100%. The outcome in experiment [4] was inactive.
